Source: publication PMC10840928 (Chemistry (Weinheim an der Bergstrasse, Germany), 2023)

What was measured:
[1] = pKa by UV-vis spectrophotometric titration; type: physicochemical; settings: pH 3-11, I = 0.1 M NaCl
In short: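 About 20 μM test compound in 0.1 M NaCl titrated with small aliquots of 0.2 M NaOH, from low to high pH (3–11). Run at room temperature under moist N2 flow until spectra stopped changing, giving about 30 UV-vis spectra per compound. Constants fitted with HypSpec. Largest pKa assigned to the phenol O-H.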

[2] = target: Aβ42 oligomers and fibrils (Homo sapiens, UniProt P05067); assay: Fluorescence turn-on with Aβ42 fibrils and oligomers; type: binding; settings: 5 μM compound, 25 μM Aβ42 species, PBS; for maximum emission wavelength in the presence of Aβ aggregates: for DCM-OH-2-MT the LE peak; for fluorescence turn-on effect with Aβ aggregates: excitation 470 nm
Aβ42 oligomers and fibrils, sequence (P05067 672-713 limits assumed): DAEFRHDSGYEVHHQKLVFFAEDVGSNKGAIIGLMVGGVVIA

[3] = target: Aβ aggregates in 5xFAD mouse brain sections (Homo sapiens, UniProt P05067); assay: Histological staining of 5xFAD mouse brain sections, colocalization with ThS; settings: 9-month-old 5xFAD brain sections, 10 μM compound, 2.5 μM ThS
Aβ aggregates in 5xFAD mouse brain sections, sequence (P05067 672-711 limits assumed): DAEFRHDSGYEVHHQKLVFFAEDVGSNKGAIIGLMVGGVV

[4] = system: Aβ aggregates in 5xFAD mice; assay: Real-time in vivo NIR fluorescence imaging; set-up: species or system mouse; settings: 5 mg/kg
[5] = Job's plot analysis of Cu; type: physicochemical; settings: PBS pH 7.4, total 30 μM
In short: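 Test compound and Cu(II) mixed in PBS pH 7.4, Cu from 0 to 100 mol %, combined concentration fixed at 30 μM. Equilibrated at least 5 min at room temperature. UV-vis spectra recorded, and stoichiometry read from the break point of the plot versus Cu mole fraction.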

Aβ42 peptide = Aβ42 peptide (Homo sapiens, UniProt P05067); assay: In vitro Aβ42 aggregation monitoring; type: binding; settings: 25 μM peptide, 5 μM probe, 37 °C, 0-40 h
Aβ42 peptide, sequence (P05067 672-713 limits assumed): as the sequence (P05067 672-713 limits assumed) above

[6] = Viscosity sensitivity measurement; type: physicochemical; settings: 10 μM, ethylene glycol/glycerol mixtures
In short: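 Mixed until no layering, then fluorescence intensity recorded. log I plotted against log η and fitted by linear regression (log I = x log η + A). Slope x taken as sensitivity.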

[7] = system: mouse neuroblastoma (N2A) cells; assay: Alamar Blue cytotoxicity, N2A cells; type: cell-based; settings: 40 h treatment
In short: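 Cells seeded at 2.0 × 10⁴/well and grown 24 h. Medium switched to DMEM/N-2 for 1 h, then test compound added at a range of concentrations for 40 h. Alamar Blue added and incubated 90 min at 37 °C. Fluorescence read at 590 nm (excitation 560 nm).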

[8] = system: human neuroblastoma (SH-SY5Y) cells; assay: Alamar Blue cytotoxicity, SH-SY5Y cells; type: cell-based; settings: 40 h treatment
In short: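 After seeding at 2.0 × 10⁴/well and 24 h growth, medium changed to MEM/F-12 (1:1)/N-2 for 1 h. Cells exposed 40 h to test compound at varying concentrations. Alamar Blue incubation 90 min at 37 °C, then fluorescence measured at 590 nm with 560 nm excitation.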

pKa of the phenol O-H (largest pKa value) [1]	maximum emission wavelength in the presence of Aβ aggregates [2]	fluorescence turn-on effect with Aβ aggregates [2]	SMILES	labeling pattern of Aβ aggregates on brain sections [3]	stoichiometry of Cu(II)-ligand complexation in solution [5]	fluorescence response during Aβ42 aggregation (Aβ42 peptide)	also measured
9.35	about 730 nm		CN1CCN(C)CCN(Cc2cc(/C=C/C=C/C3=CC(=C(C#N)C#N)c4ccccc4O3)cc(CN3CCN(C)CCN(C)CC3)c2O)CC1 [DCM-OH-2-DT]	bind to the peripheral region of the Aβ aggregates	only the 1:1 ligand-to-Cu complexes	more significant fluorescence increases at the early stage	brain NIR fluorescence signal, AD mice vs WT mice ([4]; 7-month-old 5xFAD vs WT, 5-, 15-, 30-min post injection): significantly higher fluorescence signal in AD mice; time to maximum brain fluorescence signal after injection ([4]; jugular vein injection, 7-month-old mice): about 15 min; viscosity sensitivity (x value) [6]: lowest viscosity sensitivity
11.73	620 nm	significant fluorescence turn-on effect	N#CC(C#N)=C1C=C(/C=C/C=C/c2ccc(O)cc2)Oc2ccccc21 [DCM-OH-2]	binding to the identical core regions of the Aβ aggregates		more significant fluorescence increases at the early stage	cytotoxicity [7]: slightly more toxic than the others; cytotoxicity [8]: slightly more toxic than the others
	620 nm		CN1CCN(C)CCN(Cc2cc(/C=C/C=C/C3=CC(=C(C#N)C#N)c4ccccc4O3)ccc2O)CC1 [DCM-OH-2-MT]	bind to the peripheral region of the Aβ aggregates			second emission peak (ESIPT emission) in the presence of Aβ aggregates [2]: 730 nm

The remaining lines, values behind:

SMILES	pKa of the phenol O-H (largest pKa value) [1]	maximum emission wavelength in the presence of Aβ aggregates [2]	fluorescence turn-on effect with Aβ aggregates [2]	labeling pattern of Aβ aggregates on brain sections [3]	stoichiometry of Cu(II)-ligand complexation in solution [5]	fluorescence response during Aβ42 aggregation (Aβ42 peptide)	also measured
CN1CCN(C)CCN(Cc2cc(/C=C/C3=CC(=C(C#N)C#N)c4ccccc4O3)ccc2O)CC1 [DCM-OH-1-MT]		~ 650 nm	fluorescence enhancement		mixture of 1:1 and 2:1 ligand-to-Cu complexes		
CN1CCN(C)CCN(Cc2cc(/C=C/C3=CC(=C(C#N)C#N)c4ccccc4O3)cc(CN3CCN(C)CCN(C)CC3)c2O)CC1 [DCM-OH-1-DT]		~ 650 nm	fluorescence enhancement		mixture of 1:1 and 2:1 ligand-to-Cu complexes		
Cc1ccc2c(c1)sc(-c1ccc(N(C)C)cc1)[n+]2C [ThT, Thioflavin T, reference compound]						minimal fluorescence enhancement from 0–10 h	
